ChEMBL document CHEMBL1687733, “Topoisomerase I gene mutations at F270 in the large subunit and N184 in the small subunit contribute to the resistance mechanism of the unicellular parasite Leishmania donovani towards 3,3'-diindolylmethane” (Antimicrob Agents Chemother, 2009)
pIC50, pKd: −log10 of the molar value. Activity calls are given as the source filed them.

How the values were obtained:
Leishmania donovani [1] = assay: Ratio of antimicrobial activity against drug-resistant Leishmania donovani LdDR50 to antimicrobial activity against wild type Leishmania donovani AG83; type: functional
In short: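 Cells washed twice in PBS, MTT added for 4 h, acidified isopropanol stop for 20 min at room temperature, A570 read. Growth expressed as % of untreated WT OD; three experiments.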

Leishmania donovani [2] = assay: Antimicrobial activity against wild type Leishmania donovani AG83 assessed as inhibition of parasite growth after 24 hrs by MTT assay; type: functional, organism-based
In short: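 WT L. donovani promastigotes were harvested in exponential phase and seeded at 2 × 10^6 cells per well. They were exposed to DIM at 1, 5, 10, 15 and 20 μM, washed in PBS, and given MTT (10 μg/ml) for 4 h. Acidified isopropanol stop was followed by A570. Growth was expressed as % of the OD of untreated WT, from three experiments.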

Leishmania donovani [3] = assay: Antimicrobial activity against wild type Leishmania donovani AG83 transfected with drug-resistant Leishmania donovani LdDR50 topoisomerase 1 F270Lmutant in large subunit assessed as inhibition of parasite growth at 20 uM after 24 hrs by MTT assay; type: functional; conditions: AG83, 24 h
In short: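 WT promastigotes transfected by electroporation with mutant large-subunit (pXG-HYG, hygromycin selection) and/or small-subunit (pXG-GFP2+, G418 selection) topoisomerase I genes. Grown with DIM 1–20 μM for 24 h; MTT read-out, growth as % of optical density of untreated WT parasites.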

Leishmania donovani [4] = assay: Inhibition of recombinant drug-resistant Leishmania donovani LdDR50 topoisomerase 1b large subunit F270L mutant and small subunit N184S mutant-mediated relaxation of supercoiled pBluescript SK(+) DNA at up to 50 uM after 30 mins using ethidium bromide staining
In short: (§1)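 Reconstituted recombinant enzyme (30 fmol) with 90 fmol supercoiled pBluescript SK(+) DNA (3:1 DNA:enzyme), 30 min at 37°C with DIM (1–50 μM for fully mutant enzyme; 10 μM for single-site mutants); 4% DMSO vehicle control. Products on 1% agarose, ethidium bromide (0.5 μg/ml) stained; supercoiled monomer band quantified.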

[5] = test system: T1, Leishmania donovani [K430N]; assay: Inhibition of recombinant drug-resistant Leishmania donovani LdDR50 topoisomerase 1b wild type small subunit and large subunit K430N mutant-mediated relaxation of supercoiled pBluescript SK(+) DNA at up to 50 uM after 30 mins using ethidium bromide staining; in short: as §1
T1 sequence (whole entry): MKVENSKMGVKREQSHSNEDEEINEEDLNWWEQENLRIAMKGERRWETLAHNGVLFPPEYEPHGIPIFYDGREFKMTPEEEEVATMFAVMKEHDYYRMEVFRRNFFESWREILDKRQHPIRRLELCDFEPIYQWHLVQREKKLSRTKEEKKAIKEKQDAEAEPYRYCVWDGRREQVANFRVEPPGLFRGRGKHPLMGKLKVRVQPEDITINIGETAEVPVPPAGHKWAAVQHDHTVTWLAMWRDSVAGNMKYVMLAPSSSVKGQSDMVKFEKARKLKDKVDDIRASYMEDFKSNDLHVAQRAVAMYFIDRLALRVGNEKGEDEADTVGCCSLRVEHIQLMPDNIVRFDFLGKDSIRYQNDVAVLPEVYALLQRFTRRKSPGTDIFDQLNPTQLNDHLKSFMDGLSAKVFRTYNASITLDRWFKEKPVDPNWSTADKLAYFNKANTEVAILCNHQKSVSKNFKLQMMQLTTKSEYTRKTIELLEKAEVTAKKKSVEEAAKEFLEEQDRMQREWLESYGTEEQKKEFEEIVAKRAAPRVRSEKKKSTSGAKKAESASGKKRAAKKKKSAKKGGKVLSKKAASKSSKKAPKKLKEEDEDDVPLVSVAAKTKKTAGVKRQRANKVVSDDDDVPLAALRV

[6] = test system: T2, DNA topoisomerase type IB small subunit (Leishmania donovani (strain BPK282A1)), E9B7X3 [N184S]; assay: Inhibition of recombinant drug-resistant Leishmania donovani LdDR50 topoisomerase 1b small subunit N184S mutant-mediated religation of 14-mer/25-mer suicide DNA substrate at 20 uM […] by PAGE analysis
T2 sequence (whole entry): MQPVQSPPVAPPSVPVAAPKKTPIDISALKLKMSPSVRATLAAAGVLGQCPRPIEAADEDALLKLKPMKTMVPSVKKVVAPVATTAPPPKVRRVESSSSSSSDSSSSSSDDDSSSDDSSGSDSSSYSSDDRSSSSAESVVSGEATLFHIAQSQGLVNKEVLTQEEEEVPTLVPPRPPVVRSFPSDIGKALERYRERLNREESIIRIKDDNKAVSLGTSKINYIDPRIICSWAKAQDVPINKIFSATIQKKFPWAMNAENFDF
In short: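 5′-32P-labelled 14-mer annealed to 25-mer suicide substrate (5 nM) cleaved by 0.15 μM reconstituted enzyme at 23°C, ± 20 μM DIM. Complexes moved to 30°C for 2 min; religation started with 300-fold excess 11-mer acceptor for 30, 60, 120 s. Stopped with 1% SDS, trypsin-treated, 23-mer product resolved on sequencing gel.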

[7] = Binding affinity to recombinant drug-resistant Leishmania donovani LdDR50 topoisomerase 1b after 24 hrs by equilibrium dialysis method
In short: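 Recombinant His-tagged subunits expressed in E. coli BL21(DE3) pLysS, purified on Ni-NTA then phosphocellulose, reconstituted 1:1. Enzyme 200 μM with DIM 1–20 μM in 20 mM Tris-HCl pH 7.5, 50 mM NaCl, 10 mM MgCl2 for 30 min at 37°C, then dialysed (12–14 kDa cutoff) 24 h at 25°C. Free DIM measured by absorbance (ε 6.6 × 10^4 M−1); KD from saturation plot.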

[8] = Binding affinity to recombinant wild type Leishmania donovani AG83 topoisomerase 1b after 24 hrs by equilibrium dialysis method
[9] = Binding affinity to Leishmania donovani large subunit of topoisomerase 1b

c1ccc2c(Cc3c[nH]c4ccccc34)c[nH]c2c1 [ARUNDINE]
Ratio (Leishmania donovani [1]): 42
inhibition (Leishmania donovani [2]): Dose-dependent effect
pIC50 (Leishmania donovani [2]; AG83, 24 h): 5.90
inhibition at 20 µM (Leishmania donovani [3]): 34%
inhibition (Leishmania donovani [4]): inactive
inhibition [5]: Active
inhibition [6]: Active
pKd [7]: 3.62
pKd [8]: 8.01
pKd [9]: 6.37
